Laboratory results taken from PMC9391279 (Cell chemical biology, 2022).

Legend:
BRD4(BD1) = conditions: read-out: KD,BD1, ref Faivre et al., 2020; cited from earlier work
BRD4(BD2) = conditions: read-out: KD,BD2, ref Faivre et al., 2020; cited from earlier work
BRD4 in MDA-MB-231 cells [1] = target: T1, BRD4 in MDA-MB-231 cells (Homo sapiens, UniProt O60885); experiment: BRD4 degradation rescue experiments, MDA-MB-231; assay type: cell-based, H. sapiens; conditions: for Rescue of CS-JQ1-induced BRD4 degradation by co-treatment: MDA-MB-231, co-treatment with CS-JQ1, 5 h; for Rescue of dBET6-induced BRD4 degradation by co-treatment: MDA-MB-231, co-treatment with dBET6, 5 h
Keap1-BTB domain = Keap1-BTB domain (Homo sapiens, UniProt Q14145); experiment: TR-FRET ligand displacement assay, Keap1-BTB domain; assay type: binding
BRD4 in MCF7 cells [2] = target: T2, BRD4 in MCF7 cells (Homo sapiens, UniProt O60885); experiment: BRD4 degradation rescue experiments, MCF7; assay type: cell-based, H. sapiens; conditions: for Rescue of CS-JQ1-induced BRD4 degradation by co-treatment: MCF7, co-treatment with CS-JQ1, 5 h; for Rescue of dBET6-induced BRD4 degradation by co-treatment: MCF7, co-treatment with dBET6, 5 h
BRD4 in MDA-MB-231 cells [3] = target: T1, BRD4 in MDA-MB-231 cells; experiment: TR-FRET BRD4 quantification, 24-well plate format, MDA-MB-231; assay type: cell-based, H. sapiens; conditions: MDA-MB-231, 5 h treatment, 1 h washout
BRD4 = experiment: TR-FRET ligand displacement assays with recombinant BRD4; assay type: binding, human; conditions: Figure 4B
Outline: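 Tracer displacement of JQ1-FITC (20 nM) from 4 nM GST-BRD4(BD1) or GST-BRD4(BD2) with 4 nM CoraFluor-1 anti-GST VHH, in HEPES/NaCl/BSA/Tween buffer, pH 7.5. Endogenous BRD4 was tested in clarified MCF7 lysate at 0.8 mg/mL total protein. Floor was a 10 μM reference inhibitor; ceiling was no inhibitor. Four-parameter IC50 fits were converted to KD,app by Cheng-Prusoff using tracer KD,app.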

BRD4 in MCF7 cells [4] = target: T2, BRD4 in MCF7 cells; experiment: TR-FRET BRD4 quantification, 24-well plate format, MCF7; assay type: cell-based, H. sapiens; conditions: MCF7, 5 h treatment, 1 h washout
BRD4 in MDA-MB-231 cells [5] = target: T1, BRD4 in MDA-MB-231 cells; experiment: BRD4 ubiquitination by immunoprecipitation / Western blot; assay type: cell-based, H. sapiens; conditions: MDA-MB-231, 5 h
Keap1-Kelch domain = Keap1-Kelch domain (Homo sapiens, UniProt Q14145); experiment: TR-FRET ligand displacement assay, Keap1-Kelch domain; assay type: binding
BRD4 in MDA-MB-231 cells [6] = target: T1, BRD4 in MDA-MB-231 cells; experiment: TR-FRET BRD4 quantification, 96-well plate format; assay type: cell-based, H. sapiens; conditions: MDA-MB-231, 30 min to 10 h, 96-well no wash-out
[7] = system: full-length Keap1 and individual BRD4 bromodomains; assay type: biochemical; conditions: BRD4(BD1) or BRD4(BD2)

Chain of Keap1-BTB domain (Q14145 whole entry, the tested form may be a part): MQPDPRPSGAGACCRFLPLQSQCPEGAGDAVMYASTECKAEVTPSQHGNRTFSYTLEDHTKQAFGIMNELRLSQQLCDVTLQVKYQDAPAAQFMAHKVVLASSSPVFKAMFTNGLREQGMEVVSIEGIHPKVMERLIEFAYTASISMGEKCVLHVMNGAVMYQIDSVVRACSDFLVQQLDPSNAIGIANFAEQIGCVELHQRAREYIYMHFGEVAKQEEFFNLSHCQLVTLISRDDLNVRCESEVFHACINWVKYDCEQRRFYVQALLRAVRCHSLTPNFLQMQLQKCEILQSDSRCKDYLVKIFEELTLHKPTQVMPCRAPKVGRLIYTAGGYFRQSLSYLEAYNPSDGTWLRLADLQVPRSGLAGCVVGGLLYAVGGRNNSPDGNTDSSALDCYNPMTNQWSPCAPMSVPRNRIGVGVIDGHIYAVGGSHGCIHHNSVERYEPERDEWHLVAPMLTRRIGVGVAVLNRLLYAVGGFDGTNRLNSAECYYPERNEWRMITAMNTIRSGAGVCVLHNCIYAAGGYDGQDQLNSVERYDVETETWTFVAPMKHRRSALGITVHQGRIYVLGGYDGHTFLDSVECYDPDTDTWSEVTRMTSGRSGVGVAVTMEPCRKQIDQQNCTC
Chain of Keap1-Kelch domain (Q14145 whole entry, the tested form may be a part): as above

SMILES | Rescue of CS-JQ1-induced BRD4 degradation by co-treatment (BRD4 in MDA-MB-231 cells [1]) | Rescue of CS-JQ1-induced BRD4 degradation by co-treatment (BRD4 in MCF7 cells [2]) | Rescue of dBET6-induced BRD4 degradation by co-treatment (BRD4 in MDA-MB-231 cells [1]) | Rescue of dBET6-induced BRD4 degradation by co-treatment (BRD4 in MCF7 cells [2]) | further results
CCS(=O)(=O)Nc1ccc(Oc2ccc(F)cc2F)c(-c2cn(C)c(=O)c3[nH]ccc23)c1 [ABBV-075, ABBV-075 (Mivebresib)] | – | – | – | – | Kd (BRD4(BD1)): 13.8 nM; Kd (BRD4(BD2)): 2.5 nM
COC(=O)[C@]12CCC(C)(C)C[C@H]1[C@H]1C(=O)C=C3[C@@]4(C)C=C(C#N)C(=O)C(C)(C)[C@@H]4CC[C@@]3(C)[C@]1(C)CC2 [CDDO-Me, bardoxolone methyl] | not altered | – | – | – | Kd (Keap1-BTB domain): 24 nM
CC1=C(O)C(=O)C=C2C1=CC=C1[C@@]2(C)CC[C@@]2(C)[C@@H]3C[C@](C)(C(=O)O)CC[C@]3(C)CC[C@]12C [CS, celastrol] | reduced CS-JQ1 degradation efficiency | reduced CS-JQ1 degradation efficiency | – | – | –
CC1=C(O)C(=O)C=C2C1=CC=C1[C@@]2(C)CC[C@@]2(C)[C@@H]3C[C@](C)(C(=O)NCCCOCCOCCOCCCNC(=O)CC4N=C(c5ccc(Cl)cc5)c5c(sc(C)c5C)-n5c(C)nnc54)CC[C@]3(C)CC[C@]12C (stereo partly drawn) [CS-JQ1, (2R,4aS,6aS,12bR,14aS,14bR)-N-(1-(4-(4-chlorophenyl)-2,3,9-trimethyl-6H-thieno[3,2-f][1,2,4]triazolo[4,3-a][1,4]diazepin-6-yl)-2-oxo-7,10,13-trioxa-3-azahexadecan-16-yl)-10-hydroxy-2,4a,6a,9,12b,14a-hexamethyl-11-oxo-1,2,3,4,4a,5,6,6a,11,12b,13,14,14a,14b-tetradecahydropicene-2-carboxamide] | – | – | – | – | BRD4 level by TR-FRET after treatment (in words) (BRD4 in MDA-MB-231 cells [3]): dose-dependent and efficient degradation of BRD4; Target engagement with BRD4 (in words) (BRD4): validated target engagement with BRD4; BRD4 level by TR-FRET after treatment (in words) (BRD4 in MCF7 cells [4]): dose-dependent and efficient degradation of BRD4; Induction of BRD4 ubiquitination (BRD4 in MDA-MB-231 cells [5]): induce BRD4 ubiquitination; Binding to the Keap1 Kelch domain (in words) (Keap1-Kelch domain): lost the ability to bind; BRD4 degradation kinetics (in words) (BRD4 in MDA-MB-231 cells [6]): slightly slower kinetics; Ternary complex formation between full-length Keap1 and individual BRD4 bromodomains [7]: could induce ternary complex formation; Affinity for the Keap1 BTB domain (in words) (Keap1-BTB domain; compared with celastrol): slightly improved affinity
NS(=O)(=O)OC[C@@H]1C[C@@H](n2ccc3c(N[C@H]4CCc5ccccc54)ncnc32)C[C@@H]1O [MLN4924] | restored BRD4 levels | restored BRD4 levels | attenuated | attenuated | –
Cc1ncsc1-c1ccc(CNC(=O)[C@@H]2C[C@@H](O)CN2C(=O)[C@@H](NC(=O)COCCOCCOCCNC(=O)C[C@@H]2N=C(c3ccc(Cl)cc3)c3c(sc(C)c3C)-n3c(C)nnc32)C(C)(C)C)cc1 [MZ1] | – | – | – | – | BRD4 degradation kinetics (in words) (BRD4 in MDA-MB-231 cells [6]): slightly slower degradation kinetics

Now from value to molecule, other results behind:

Rescue of CS-JQ1-induced BRD4 degradation by co-treatment (BRD4 in MDA-MB-231 cells [1]) | Rescue of CS-JQ1-induced BRD4 degradation by co-treatment (BRD4 in MCF7 cells [2]) | Rescue of dBET6-induced BRD4 degradation by co-treatment (BRD4 in MDA-MB-231 cells [1]) | Rescue of dBET6-induced BRD4 degradation by co-treatment (BRD4 in MCF7 cells [2]) | SMILES | further results
restored BRD4 levels | restored BRD4 levels | attenuated | attenuated | NS(=O)(=O)OC[C@H]1C[C@@H](Nc2ccnc3cc(-c4cccc(SC(F)(F)F)c4)nn23)[C@H](O)[C@@H]1O [MLN7243] | –
– | – | attenuated | attenuated | CC(C)C[C@H](NC(=O)[C@H](Cc1ccccc1)NC(=O)c1cnccn1)B(O)O [bortezomib] | –
– | – | attenuated | attenuated | Nc1cccc2c1C(=O)N(C1CCC(=O)NC1=O)C2=O (stereo not drawn) [pomalidomide] | –
